Laboratory results from ChEMBL document CHEMBL3421595, “Design and Synthesis of New α-Naphthoflavones as Cytochrome P450 (CYP) 1B1 Inhibitors To Overcome Docetaxel-Resistance Associated with CYP1B1 Overexpression” (J Med Chem, 2015).

organism: Homo sapiens; assay: Selectivity index, ratio of IC50 for human CYP1A1 to IC50 for human CYP1B1; conditions: not given
Procedure, shortened: (§1)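 Recombinant human CYP1B1, 1A1 and 1A2 in a standard EROD assay. 7-Ethoxyresorufin fixed at 150 nM. NADPH regeneration system: 1.3 mM NADP+, 3.3 mM G-6-P, 0.5 U/mL G6-PD. Incubation time 35 min for CYP1B1, 15 min for 1A1 and 50 min for 1A2. Resorufin fluorescence read at ex 545 / em 590 nm. IC50 by Probit analysis; selectivity taken as the ratio of IC50 values.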

Row | Compound | Ratio IC50
1 | COc1cc(-c2cc(=O)c3cc(OC)c4c(OC)ccc(OC)c4c3o2)cc(OC)c1OC | 2.3
2 | COc1ccc(OC)c2c1c(OC)cc1c(=O)c(O)c(-c3ccc(F)cc3)oc12 | 15
3 | COc1ccc(OC)c2c1c(OC)cc1c(=O)cc(-c3ccc(F)cc3)oc12 | 33
4 | COc1ccc(OC)c2c1c(OC)cc1c(=O)c(OCCCCOC(=O)CN)c(-c3cccc(F)c3)oc12 | 1.9
5 | COc1ccc(-c2cc(=O)c3cc(OC)c4c(OC)ccc(OC)c4c3o2)cc1 | 12
6 | COc1ccc(OC)c2c1c(OC)cc1c(=O)cc(-c3ccccc3)oc12 | 24
7 | COc1ccc(OC)c2c1c(OC)cc1c(=O)c(OCCCCCCCCOC(=O)CN)c(-c3cccc(F)c3)oc12 | 1.6
8 | COc1ccc(-c2cc(=O)c3cc(OC)c4c(OC)ccc(OC)c4c3o2)cc1OC | 4.6
9 | COc1ccc(OC)c2c1c(OC)cc1c(=O)c(OCCCCCCOC(=O)CN)c(-c3cccc(F)c3)oc12 | 0.53
10 | COc1ccc(OC)c2c1c(OC)cc1c(=O)cc(-c3ccc(O)cc3)oc12 | 0.18
11 | COc1ccc(OC)c2c1c(OC)cc1c(=O)cc(-c3cccc(F)c3)oc12 | 267
12 | COc1ccc(OC)c2c1c(OC)cc1c(=O)cc(-c3ccccc3F)oc12 | 29.5
13 | COc1ccc(OC)c2c1c(OC)cc1c(=O)c(O)c(-c3ccccc3F)oc12 | 23
14 | COc1ccc(OC)c2c1c(OC)cc1c(=O)c(O)c(-c3cccc(Cl)c3)oc12 | 13

biological target: T1, Cytochrome P450 1A1 (Homo sapiens, UniProt P04798); assay: Inhibition of human CYP1A1 assessed as reduction in 7-ethoxyresorufin O-deethylation activity by fluorescence based EROD assay; type: ADME; conditions: not given; procedure, shortened: as §1
T1 sequence (P04798 whole entry): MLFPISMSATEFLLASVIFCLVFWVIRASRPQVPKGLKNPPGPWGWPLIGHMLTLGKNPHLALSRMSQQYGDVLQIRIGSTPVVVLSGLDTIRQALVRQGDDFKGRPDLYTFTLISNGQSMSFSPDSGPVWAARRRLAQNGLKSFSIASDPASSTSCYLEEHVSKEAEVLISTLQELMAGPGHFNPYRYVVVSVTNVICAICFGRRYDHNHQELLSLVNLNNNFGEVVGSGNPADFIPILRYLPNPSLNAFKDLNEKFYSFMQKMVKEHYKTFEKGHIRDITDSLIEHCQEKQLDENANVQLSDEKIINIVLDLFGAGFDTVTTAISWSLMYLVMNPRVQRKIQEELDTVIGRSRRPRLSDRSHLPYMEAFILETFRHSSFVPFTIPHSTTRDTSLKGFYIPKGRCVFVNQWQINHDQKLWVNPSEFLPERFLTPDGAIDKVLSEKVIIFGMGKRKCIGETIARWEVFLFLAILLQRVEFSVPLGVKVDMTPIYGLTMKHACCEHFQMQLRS

Row | IC50 [nM] | Compound
15 | 22.5 | COc1cc(-c2cc(=O)c3cc(OC)c4c(OC)ccc(OC)c4c3o2)cc(OC)c1OC
16 | 11.8 | COc1ccc(OC)c2c1c(OC)cc1c(=O)c(O)c(-c3ccc(F)cc3)oc12
17 | 9.8 | COc1ccc(OC)c2c1c(OC)cc1c(=O)cc(-c3ccc(F)cc3)oc12
18 | 70.2 | COc1ccc(OC)c2c1c(OC)cc1c(=O)c(OCCCCOC(=O)CN)c(-c3cccc(F)c3)oc12
19 | 12.9 | COc1ccc(-c2cc(=O)c3cc(OC)c4c(OC)ccc(OC)c4c3o2)cc1
20 | 4.8 | COc1ccc(OC)c2c1c(OC)cc1c(=O)cc(-c3ccccc3)oc12
21 | 20.2 | COc1ccc(OC)c2c1c(OC)cc1c(=O)c(OCCCCCCCCOC(=O)CN)c(-c3cccc(F)c3)oc12
22 | 11.5 | COc1ccc(-c2cc(=O)c3cc(OC)c4c(OC)ccc(OC)c4c3o2)cc1OC
23 | 36.2 | COc1ccc(OC)c2c1c(OC)cc1c(=O)c(OCCCCCCOC(=O)CN)c(-c3cccc(F)c3)oc12
24 | 114 | COc1ccc(OC)c2c1c(OC)cc1c(=O)cc(-c3ccc(O)cc3)oc12
25 | 5.9 | COc1ccc(OC)c2c1c(OC)cc1c(=O)cc(-c3ccccc3F)oc12
26 | 27.5 | COc1ccc(OC)c2c1c(OC)cc1c(=O)c(O)c(-c3ccccc3F)oc12
27 | 46 | COc1ccc(OC)c2c1c(OC)cc1c(=O)c(O)c(-c3cccc(Cl)c3)oc12

Row | Compound | IC50 [nM]
28 | COc1ccc(OC)c2c1c(OC)cc1c(=O)cc(-c3cccc(F)c3)oc12 | 11.5

organism: Homo sapiens; assay: Selectivity index, ratio of IC50 for human CYP1A2 to IC50 for human CYP1B1; conditions: not given; procedure, shortened: as §1

Row | Compound | Ratio IC50
29 | COc1cc(-c2cc(=O)c3cc(OC)c4c(OC)ccc(OC)c4c3o2)cc(OC)c1OC | 2.4
30 | COc1ccc(OC)c2c1c(OC)cc1c(=O)c(O)c(-c3ccc(F)cc3)oc12 | 72
31 | COc1ccc(OC)c2c1c(OC)cc1c(=O)cc(-c3ccc(F)cc3)oc12 | 51
32 | COc1ccc(OC)c2c1c(OC)cc1c(=O)c(OCCCCOC(=O)CN)c(-c3cccc(F)c3)oc12 | 3.3
33 | COc1ccc(-c2cc(=O)c3cc(OC)c4c(OC)ccc(OC)c4c3o2)cc1 | 15
34 | COc1ccc(OC)c2c1c(OC)cc1c(=O)cc(-c3ccccc3)oc12 | 81
35 | COc1ccc(OC)c2c1c(OC)cc1c(=O)c(OCCCCCCCCOC(=O)CN)c(-c3cccc(F)c3)oc12 | 10
36 | COc1ccc(-c2cc(=O)c3cc(OC)c4c(OC)ccc(OC)c4c3o2)cc1OC | 7.7
37 | COc1ccc(OC)c2c1c(OC)cc1c(=O)c(OCCCCCCOC(=O)CN)c(-c3cccc(F)c3)oc12 | 1.7
38 | COc1ccc(OC)c2c1c(OC)cc1c(=O)cc(-c3ccc(O)cc3)oc12 | 0.09
39 | COc1ccc(OC)c2c1c(OC)cc1c(=O)cc(-c3cccc(F)c3)oc12 | 853
40 | COc1ccc(OC)c2c1c(OC)cc1c(=O)cc(-c3ccccc3F)oc12 | 111
41 | COc1ccc(OC)c2c1c(OC)cc1c(=O)c(O)c(-c3ccccc3F)oc12 | 25
42 | COc1ccc(OC)c2c1c(OC)cc1c(=O)c(O)c(-c3cccc(Cl)c3)oc12 | 12

biological target: T2, Cytochrome P450 1B1 (Homo sapiens, UniProt Q16678); assay: Inhibition of human CYP1B1 assessed as reduction in 7-ethoxyresorufin O-deethylation activity by fluorescence based EROD assay; conditions: not given
T2 sequence (Q16678 whole entry): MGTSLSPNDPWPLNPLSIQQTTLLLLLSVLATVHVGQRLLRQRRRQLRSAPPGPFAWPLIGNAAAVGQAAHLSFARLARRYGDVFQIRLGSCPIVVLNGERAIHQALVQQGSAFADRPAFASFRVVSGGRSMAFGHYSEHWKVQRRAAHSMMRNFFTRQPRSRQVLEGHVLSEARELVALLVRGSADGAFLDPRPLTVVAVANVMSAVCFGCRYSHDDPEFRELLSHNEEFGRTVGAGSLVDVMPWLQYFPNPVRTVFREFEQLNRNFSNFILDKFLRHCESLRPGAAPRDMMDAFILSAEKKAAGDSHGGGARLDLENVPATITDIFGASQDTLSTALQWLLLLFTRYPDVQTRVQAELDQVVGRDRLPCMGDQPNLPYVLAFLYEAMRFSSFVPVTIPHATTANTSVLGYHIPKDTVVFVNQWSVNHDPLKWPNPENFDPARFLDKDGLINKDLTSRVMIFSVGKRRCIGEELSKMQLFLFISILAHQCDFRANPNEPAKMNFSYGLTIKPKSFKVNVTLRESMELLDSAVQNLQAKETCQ
Procedure, shortened: (§2)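 Recombinant human CYP1B1, 1A1 and 1A2 in a standard EROD assay. NADPH regeneration system: 1.3 mM NADP+, 3.3 mM G-6-P, 0.5 U/mL G6-PD. Incubation time 35 min for CYP1B1, 15 min for 1A1 and 50 min for 1A2. IC50 by Probit analysis; selectivity taken as the ratio of IC50 values.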

Row | IC50 [nM] | Compound
43 | 9.8 | COc1cc(-c2cc(=O)c3cc(OC)c4c(OC)ccc(OC)c4c3o2)cc(OC)c1OC
44 | 0.8 | COc1ccc(OC)c2c1c(OC)cc1c(=O)c(O)c(-c3ccc(F)cc3)oc12
45 | 0.3 | COc1ccc(OC)c2c1c(OC)cc1c(=O)cc(-c3ccc(F)cc3)oc12
46 | 37 | COc1ccc(OC)c2c1c(OC)cc1c(=O)c(OCCCCOC(=O)CN)c(-c3cccc(F)c3)oc12
47 | 1.1 | COc1ccc(-c2cc(=O)c3cc(OC)c4c(OC)ccc(OC)c4c3o2)cc1
48 | 0.2 | COc1ccc(OC)c2c1c(OC)cc1c(=O)cc(-c3ccccc3)oc12
49 | 12.3 | COc1ccc(OC)c2c1c(OC)cc1c(=O)c(OCCCCCCCCOC(=O)CN)c(-c3cccc(F)c3)oc12
50 | 2.5 | COc1ccc(-c2cc(=O)c3cc(OC)c4c(OC)ccc(OC)c4c3o2)cc1OC
51 | 68.8 | COc1ccc(OC)c2c1c(OC)cc1c(=O)c(OCCCCCCOC(=O)CN)c(-c3cccc(F)c3)oc12
52 | 643 | COc1ccc(OC)c2c1c(OC)cc1c(=O)cc(-c3ccc(O)cc3)oc12
53 | 0.2 | COc1ccc(OC)c2c1c(OC)cc1c(=O)cc(-c3ccccc3F)oc12
54 | 1.2 | COc1ccc(OC)c2c1c(OC)cc1c(=O)c(O)c(-c3ccccc3F)oc12
55 | 3.5 | COc1ccc(OC)c2c1c(OC)cc1c(=O)c(O)c(-c3cccc(Cl)c3)oc12

biological target: T2, Cytochrome P450 1B1; assay: Potency index, ratio of IC50 for ANF to IC50 for compound against human CYP1B1 assessed as reduction in 7-ethoxyresorufin O-deethylation activity by fluorescence based EROD assay; conditions: read-out: Ratio IC50
Procedure, shortened: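 Recombinant human CYP1B1 EROD assay with 150 nM 7-ethoxyresorufin. NADPH regeneration system (1.3 mM NADP+, 3.3 mM G-6-P, 0.5 U/mL G6-PD) replaced NADPH. Incubated 35 min; resorufin fluorescence read at ex 545/em 590 nm. IC50 by Probit analysis. ANF was the positive control in the same assay, and the index divides its IC50 by the compound's IC50.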

Row | Compound | selectivity ratio
56 | COc1ccc(OC)c2c1c(OC)cc1c(=O)cc(-c3ccccc3)oc12 | 6

biological target: T3, Cytochrome P450 1A2 (Homo sapiens, UniProt P05177); assay: Inhibition of human CYP1A2 assessed as reduction in 7-ethoxyresorufin O-deethylation activity by fluorescence based EROD assay; type: ADME; conditions: not given; procedure, shortened: as §2
T3 sequence (P05177 whole entry): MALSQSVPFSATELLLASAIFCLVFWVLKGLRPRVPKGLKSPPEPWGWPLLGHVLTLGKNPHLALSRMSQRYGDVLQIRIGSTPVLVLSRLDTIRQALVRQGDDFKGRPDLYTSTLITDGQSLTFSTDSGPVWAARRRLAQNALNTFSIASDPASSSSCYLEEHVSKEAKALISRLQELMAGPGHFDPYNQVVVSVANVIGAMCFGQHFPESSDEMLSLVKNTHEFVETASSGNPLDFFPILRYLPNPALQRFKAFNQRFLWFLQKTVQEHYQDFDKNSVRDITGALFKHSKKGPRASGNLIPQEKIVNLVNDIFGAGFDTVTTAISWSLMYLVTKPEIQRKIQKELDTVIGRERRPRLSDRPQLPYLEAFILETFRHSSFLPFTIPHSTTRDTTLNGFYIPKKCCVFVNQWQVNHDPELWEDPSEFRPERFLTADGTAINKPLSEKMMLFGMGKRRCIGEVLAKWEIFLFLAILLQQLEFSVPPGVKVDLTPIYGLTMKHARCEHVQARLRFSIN

Row | IC50 [nM] | Compound
57 | 23.5 | COc1cc(-c2cc(=O)c3cc(OC)c4c(OC)ccc(OC)c4c3o2)cc(OC)c1OC
58 | 57.6 | COc1ccc(OC)c2c1c(OC)cc1c(=O)c(O)c(-c3ccc(F)cc3)oc12
59 | 15.4 | COc1ccc(OC)c2c1c(OC)cc1c(=O)cc(-c3ccc(F)cc3)oc12
60 | 122 | COc1ccc(OC)c2c1c(OC)cc1c(=O)c(OCCCCOC(=O)CN)c(-c3cccc(F)c3)oc12
61 | 16.4 | COc1ccc(-c2cc(=O)c3cc(OC)c4c(OC)ccc(OC)c4c3o2)cc1
62 | 16.1 | COc1ccc(OC)c2c1c(OC)cc1c(=O)cc(-c3ccccc3)oc12
63 | 129 | COc1ccc(OC)c2c1c(OC)cc1c(=O)c(OCCCCCCCCOC(=O)CN)c(-c3cccc(F)c3)oc12
64 | 19.3 | COc1ccc(-c2cc(=O)c3cc(OC)c4c(OC)ccc(OC)c4c3o2)cc1OC
65 | 120 | COc1ccc(OC)c2c1c(OC)cc1c(=O)c(OCCCCCCOC(=O)CN)c(-c3cccc(F)c3)oc12
66 | 58.4 | COc1ccc(OC)c2c1c(OC)cc1c(=O)cc(-c3ccc(O)cc3)oc12
67 | 22.1 | COc1ccc(OC)c2c1c(OC)cc1c(=O)cc(-c3ccccc3F)oc12
68 | 29.4 | COc1ccc(OC)c2c1c(OC)cc1c(=O)c(O)c(-c3ccccc3F)oc12
69 | 42.5 | COc1ccc(OC)c2c1c(OC)cc1c(=O)c(O)c(-c3cccc(Cl)c3)oc12

Row | Compound | IC50 [nM]
70 | COc1ccc(OC)c2c1c(OC)cc1c(=O)cc(-c3cccc(F)c3)oc12 | 36.7
